Screening data (PubChem)
HCT116 PTEN-null: growth suppressors of cells with PTEN tumor suppressor deletion; hit rate 1.2% among 140,000; HCT116 PTEN-null viability, CellTiter-Glo, 60 h; stronger effect = lower value; AID 827; viability, % at 10 µM;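 active = viability at or below a set limit, 4 SD under the median of all tested compounds, cut at about 3.7% in these data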;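 also: PTEN knockout HCT116 line with beta catenin targeted HCT116 as companion control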
Dynein transport: dynein cargo transport inhibition. z-score, hits read low. 3617.4 mouse cells, GR-EGFP nuclear translocation imaging; test concentration mostly 20 µM; stimulated with dexamethasone, 1 µM; stronger effect = lower value. AID 1381. hit rate 0.47% among 220,000;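 active = plate z-score of nuclear minus cytoplasmic receptor signal below a set negative limit, without overly bright fluorescence or cell loss, cut at about -3.5 in these data, passing the limit was not always enough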;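 also: z-score of nuclear minus cytoplasmic ring GR-EGFP intensity difference per well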
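Medium: Induction medium lacking tetracycline, stripped serum | Probe or stimulus: 1.0 µM final dexamethasone stimulus | Schedule: 48 h induction, then 1 h compound, then 30 min agonist, 37 °C | Signal: Automated 10x imaging of fixed Hoechst-stained cells | Evaluation: Per-cell GR-EGFP intensity, nucleus versus surrounding cytoplasmic ring, well-averaged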
bCat KO growth: beta-catenin-lacking colon tumor cell growth suppression. HCT116 beta-catenin knockout viability, CellTiter-Glo, 60 h; stronger effect = lower value. viability, % at 10 µM. hit rate 1.5% among 140,000. AID 818;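 active = viability at or under a set limit, the compound median less 4 SD, cut at about 6% in these data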;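 also: 0% = Hyamine 1622 control at 20 µM and 100% = untreated cell control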
Autophagy HCS: modulators of autophagy | calls only at 10 µM (by protocol) | MEF GFP-LC3 puncta imaging; test concentration mostly 10 µM | hit rate 0.98% among 190,000;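 active = percentage of spot-positive cells more than 3 SD above its plate mean, without a fluorescence outlier flag or 80% toxicity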;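 also: spot-positive cell cutoff set from DMSO-treated cells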
Lmaj promast: reduces viability of Leishmania major promastigotes | resazurin fluorescence viability | inhibition, % at 10 µM | hit rate 9% among 200,000 | AID 1063; in the data active = inhibition above about 50%;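 also: promastigotes grown with compound for 44 hours at 28 °C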
Starred values were filed as active, the others as inactive; i = inactive; . = no result shown; + = active, no number. Hits are enriched below; roughly 9.2% of the tested compounds scored in any of these assays.

SMILES	HCT116 PTEN-null	Dynein transport	bCat KO growth	Autophagy HCS	Lmaj promast
COc1cccc(/C=N/N2CCN(C3c4ccccc4-c4ccccc43)CC2)c1O	.	-0.37	.	.	.
O=C(N/N=C/C=C/c1ccc2c(c1)OCO2)c1ccc([N+](=O)[O-])cc1	87	-0.72	91	i	-22
CC1(C)CC(c2nc(-c3ccc([N+](=O)[O-])cc3)cs2)CCO1 (stereo not drawn)	.	-0.95	.	i	3
Cc1nc2cc(NC(=O)Nc3cccc4ccccc34)ccc2n1C	.	-1	.	i	-6
Cn1c(-c2ccc(Cl)cc2)cnc1NCc1cc2c(cc1[N+](=O)[O-])OCO2	71	0.35	72	i	98*
CCOC(=O)CSc1ccc(-c2nc3cc(C)c(C)cc3[nH]2)cn1	91	0.12	99	i	57*
COC(=O)CSC(C)C(=O)Nc1nnc(C(C)C)s1 (stereo not drawn)	.	-0.16	.	+	-7
Cc1ccc(S(=O)(=O)N(C)c2ccc(OCC(=O)Nc3nc(-c4ccccc4)cs3)cc2)cc1	71	-0.13	67	i	89*
Cc1c(NC(=O)c2ncn[nH]2)cccc1-c1nc2ccccc2s1	90	-1.1	92	i	100*
COc1ccc(NC(=S)N(CCc2c(C)[nH]c3ccccc23)Cc2cccnc2)cc1	78	-0.3	84	i	100*
Cc1ccccc1OCCCC(=O)Nc1ccccc1C(F)(F)F	81	-0.33	91	i	-3
COc1cccc(NC(=S)N2CCC(N(C)CC3CCCO3)CC2)c1 (stereo not drawn)	97	0.25	88	i	94*
CC1(C)Cc2c(sc3c2c(=N)n(Cc2ccco2)c(=O)n3Cc2ccccc2)CO1	70	-0.39	83	i	82*
C[C@]12CC[C@@H]3c4ccc(O)cc4CC[C@H]3[C@@H]1CC[C@@H]2OC(=O)CCC(=O)O	91	-0.54	95	i	-3
Cc1cnccc1CN(C)Cc1cn(C)nc1-c1ccc(Oc2ccccc2)cc1	.	-0.47	.	i	89*
O=C(NC(=S)NCCC1=CCCCC1)c1cccnc1	.	-0.21	.	i	-4
CN(C(=O)COC(=O)c1ccccc1SCC(=O)NC1CCCCCCC1)C1CCS(=O)(=O)C1 (stereo not drawn)	88	-0.71	80	i	27
Cc1cccc(NC(=S)N(Cc2ccc(Cl)cc2)Cc2ccc(C(=O)O)cc2)c1	.	-0.1	.	+	-4
Cc1cc(NC(=O)CN2C(=O)NC3(CCC(C)CC3)C2=O)no1 (stereo not drawn)	93	1.3	91	i	-4
O=S(=O)(Nc1cccc(Cl)c1)c1ccc2oc(=S)[nH]c2c1	.	0.78	.	i	-6
O=C(NCCCN1CCOCC1)c1ccc(Br)s1	92	1.7	88	i	4
N=c1c(S(=O)(=O)c2ccccc2)cc2c(=O)n3ccccc3nc2n1Cc1ccco1	4	-0.53	7	i	45
Cc1ccc(NC(=O)/C(=C/c2cccc(Br)c2)NC(=O)c2ccco2)cc1	83	1.7	90	i	90*
O=C(c1ccc(Oc2ccc([N+](=O)[O-])cc2Cl)cc1)N1CCCC1	.	-0.056	.	i	5
O=C(CSc1nc2cc(Cl)ccc2o1)c1cccs1	92	2.2	99	i	57*
SMILES	HCT116 PTEN-null	Dynein transport	bCat KO growth	Autophagy HCS	Lmaj promast
CCn1c(SCC(=O)Nc2ccccc2)nnc1-c1cccs1	.	-0.41	.	.	.
O=C(/C=C/c1cn(-c2ccccc2)nc1-c1cccnc1)c1ccco1	.	-3.2	.	i	100*
O=C(c1ccco1)N1CCN(C(c2ccc(F)cc2)c2nnnn2CC2CCCO2)CC1 (stereo not drawn)	98	1.4	90	i	8
OC(CNc1ccccc1)COc1ccc(OCC(O)CNc2ccccc2)cc1 (stereo not drawn)	1.6*	0.16	1.7*	i	66*
Cc1[nH]c2ccccc2c1C(=O)CN1C(=O)NC2(CC(C)CC(C)(C)C2)C1=O (stereo not drawn)	44	0.02	57	i	90*
CC(=O)OC(C(=O)NCCN1CCOCC1)c1c(F)cccc1F (stereo not drawn)	.	-1	.	i	-4
Brc1cccc(CNc2nc3ccccc3n2CCN2CCOCC2)c1	.	3.4	.	i	49
O=C(CSc1ncn[nH]1)c1ccc(OC(F)F)cc1	.	-0.37	.	i	-10
CCN(C(=O)CCCC(=O)N(CC)c1ccccc1)c1ccccc1	98	-0.37	99	i	-8
O=C(O)CCCCNCc1ccccc1	101	-0.51	103	i	-6
CCOC(=O)N1CCN(C(=O)C2CCCN(S(=O)(=O)c3ccc(C)cc3)C2)CC1 (stereo not drawn)	100	-0.4	99	i	-1
O=C(Nc1ccccc1)N1CCCN(Cc2ccccc2F)C1	99	0.3	90	i	8
CCN(CC)c1ccc(/C=C(\C#N)c2nc(-c3cccs3)c(NC(C)=O)s2)cc1	50	-0.49	48	+	10
O=C1CN(C(=O)CN2CCCC2)C(c2ccccc2)c2cc(Br)ccc2N1 (stereo not drawn)	93	-0.36	87	i	64*
CCCc1nc2oc3cc(OC)ccc3c(=O)c2c(=O)n1Cc1ccco1	95	-0.9	87	i	14
CN(C)P(=NC(=O)COc1ccc(Cl)cc1Cl)(N(C)C)N(C)C	85	0.4	89	i	7
COc1ccccc1CNC(=O)C(NS(=O)(=O)c1ccc2c(c1)OCCO2)C(C)C (stereo not drawn)	87	1.4	87	i	28
OC(CNCCc1ccc(C(F)(F)F)cc1)COc1cccc2ccccc12 (stereo not drawn)	1.7*	-1.8	1.7*	i	97*
COc1ccccc1NS(=O)(=O)c1cccc(NC(=O)c2nc3nc(C)cc(C)n3n2)c1	69	-0.26	76	i	72*
COc1ccccc1C(c1c(N)n(C)c(=O)n(C)c1=O)C(C)[N+](=O)[O-] (stereo not drawn)	.	-0.21	.	.	.
CC(O)Cc1cn(CC(=O)N2CCN(C(=O)OC(C)(C)C)CC2)nn1 (stereo not drawn)	.	-0.51	.	i	-1
Cn1c2c(c(=O)n(C)c1=O)C(C(F)(F)F)(C(F)(F)F)N=C(c1ccc(Cl)cc1)N2	4	0.44	3.0*	i	100*
c1ccc(-c2nnnc3ccccc23)cc1	78	0.12	60	i	2
O=C(N/N=C/c1c[nH]c2ccccc12)c1[nH]c2ccc(Br)cc2c1-c1ccccc1	1.2*	-0.76	1.3*	i	3
O=c1c(Cc2ccccc2)c(O)ccn1C1CCCCCCC1	.	-0.72	.	i	-8
CCC(C)(C)NC(=O)CCCSc1nc2ccccc2[nH]1	.	0.016	.	.	.
CNc1nc(-c2ccccn2)nnc1-c1ccccc1	21	0.86	19	i	99*
Cc1[nH]c2ccccc2c1-c1csc(NC(=O)CSCCO)n1	.	-0.2	.	i	0
Cc1nn(-c2ccccc2)c(N2CCCC2)c1/C=N/n1cnc2scc(-c3ccccc3)c2c1=O	51	0.36	67	i	56*
COc1cc(C2Nc3cccc4cccc(c34)N2)cc(OC)c1O	89	-3.7*	91	+	19
